# Data as given in ChEMBL document CHEMBL1132588, “Synthesis, CoMFA analysis, and receptor docking of 3,5-diacyl-2, 4-dialkylpyridine derivatives as selective A3 adenosine receptor antagonists” (J Med Chem, 1999).
# Experiments:
# [1] = molecular target: T1, Adenosine receptor A3 (Homo sapiens) (UniProt P0DMS8); assay: (§1) Displacement of specific [125 I]AB-MECA binding at human Adenosine A3 receptor expressed in HEK cells; assay type: cell-based; conditions: HEK293
# T1 sequence (whole entry): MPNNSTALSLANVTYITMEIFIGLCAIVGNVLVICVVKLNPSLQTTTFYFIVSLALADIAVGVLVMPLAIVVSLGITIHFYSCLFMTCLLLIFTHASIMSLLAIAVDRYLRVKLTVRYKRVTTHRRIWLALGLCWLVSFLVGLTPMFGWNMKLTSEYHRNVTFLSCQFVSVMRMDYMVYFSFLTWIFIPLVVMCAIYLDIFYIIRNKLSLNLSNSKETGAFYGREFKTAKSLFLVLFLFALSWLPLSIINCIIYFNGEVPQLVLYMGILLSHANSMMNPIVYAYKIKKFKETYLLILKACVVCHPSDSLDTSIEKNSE
# [2] = molecular target: T2, Adenosine receptor A1 (Rattus norvegicus, UniProt P25099); assay: (§2) Displacement of specific [3H]-CGS- 21680R-PIA binding to Adenosine A1 receptor in rat brain membranes.; assay type: cell membranes; conditions: in the assay text read “[3H]R-PIA” for “[3H]-CGS- 21680R-PIA”
# T2 sequence (P25099 whole entry): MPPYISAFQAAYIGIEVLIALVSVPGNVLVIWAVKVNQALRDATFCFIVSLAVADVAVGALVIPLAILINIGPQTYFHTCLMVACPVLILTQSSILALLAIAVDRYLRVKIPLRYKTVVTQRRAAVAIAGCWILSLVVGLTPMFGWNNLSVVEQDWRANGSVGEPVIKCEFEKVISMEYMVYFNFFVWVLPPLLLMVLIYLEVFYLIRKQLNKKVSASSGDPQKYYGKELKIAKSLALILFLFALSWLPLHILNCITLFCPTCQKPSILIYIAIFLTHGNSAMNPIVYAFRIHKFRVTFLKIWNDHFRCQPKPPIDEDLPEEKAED
# Procedure, shortened: (§3)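 A1 binding used [3H]R-PIA on rat cerebral cortex membranes. Adenosine deaminase (3 units/mL) was included in membrane preparation, in a 30 min preincubation at 30 °C, and throughout radioligand incubation. Competitors were DMSO stocks diluted in buffer, with DMSO never above 2%.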
# [3] = molecular target: T3, Adenosine receptor A3 (Homo sapiens, UniProt P0DMS8); assay: as §1; assay type: cell-based, HEK293
# T3 sequence (P0DMS8 whole entry): T1 sequence (whole entry)
# Procedure, shortened: (§4)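 Membranes from HEK-293 cells stably expressing human A3 receptor (clone HS-21a), or from CHO cells stably expressing rat A3 receptor (rat: n = 3-5), in 50 mM Tris, 10 mM Mg2+, 1 mM EDTA, pH 8.0. Membranes at 0.3 mg protein/mL with [125I]AB-MECA at 0.3 nM final. Nonspecific binding defined with R-PIA. Competitors were dissolved in DMSO (≤2% final) and tested at ≥5 concentrations spanning 3 log units. Bound ligand was separated by GF/B filtration with three buffer rinses; Ki was derived.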
# [4] = molecular target: Adenosine receptor A2a (Rattus norvegicus) (UniProt P30543); assay: (§5) Displacement of specific [3H]-CGS- 21680 binding to Adenosine A2A receptor in rat striatal membranes; assay type: cell membranes; parameters: concentration or dose not given beside the values; conditions: Membrane, concentration not given here
# Chain of Adenosine receptor A2a (Rattus norvegicus) (P30543 whole entry): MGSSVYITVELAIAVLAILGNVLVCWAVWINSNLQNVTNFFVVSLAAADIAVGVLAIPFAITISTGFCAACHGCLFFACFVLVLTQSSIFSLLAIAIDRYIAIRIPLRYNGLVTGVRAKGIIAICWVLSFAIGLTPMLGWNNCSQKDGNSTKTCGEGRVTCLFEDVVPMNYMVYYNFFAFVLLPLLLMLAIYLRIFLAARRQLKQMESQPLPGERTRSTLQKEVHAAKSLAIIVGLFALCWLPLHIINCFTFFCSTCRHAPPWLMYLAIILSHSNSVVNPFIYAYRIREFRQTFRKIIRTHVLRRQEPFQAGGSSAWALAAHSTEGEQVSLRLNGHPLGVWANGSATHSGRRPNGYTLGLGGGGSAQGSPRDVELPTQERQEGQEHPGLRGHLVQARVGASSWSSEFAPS
# Procedure, shortened: (§6)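 Rat striatal membranes labelled with [3H]CGS 21680 for A2A binding. Adenosine deaminase (3 units/mL) was present during membrane preparation, during a 30 min preincubation at 30 °C, and during radioligand incubation. Competitors were dissolved in DMSO and diluted in buffer (DMSO ≤2%).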
# [5] = species on record: Rattus norvegicus; assay: Ratio of binding affinities for rat A1 receptor against human A3 receptor, [Ki(rA1) / Ki (hA3)].
# Procedure, shortened: (§7)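 Ratio of Ki values from binding assays. For A3, [125I]AB-MECA (final 0.3 nM) bound membranes of HEK-293 cells expressing human A3 (clone HS-21a) or CHO cells expressing rat A3, in Tris/Mg2+/EDTA buffer at pH 8.0. For rat A1, [3H]R-PIA bound cerebral cortex membranes, with adenosine deaminase (3 units/mL) present, including a 30 min preincubation at 30 °C.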
# [6] = molecular target: Adenosine receptor A2a (Rattus norvegicus) (UniProt P30543); assay: as §5; assay type: cell membranes; conditions: Membrane; procedure, shortened: as §6
# [7] = molecular target: Adenosine receptor A2a (Rattus norvegicus, UniProt P30543); assay: Inhibition of [3H]-CGS- 21680 binding to Adenosine A2A receptor in rat striatal membranes.; assay type: cell membranes, Membrane
# Chain of Adenosine receptor A2a (P30543 whole entry): as above
# [8] = molecular target: T4, Adenosine receptor A1 (Rattus norvegicus) (UniProt P25099); assay: as §2; assay type: cell membranes; conditions: concentration not given here; procedure, shortened: as §3
# T4 sequence (whole entry): T2 sequence (P25099 whole entry)
# [9] = molecular target: T1, Adenosine receptor A3 (Homo sapiens); assay: as §1; assay type: cell-based; conditions: HEK293; concentration not given here; procedure, shortened: as §4
# [10] = molecular target: T5, Adenosine receptor A3 (Rattus norvegicus, UniProt P28647); assay: Displacement of specific [125I]AB-MECA binding at rat Adenosine A3 receptor stably expressed in CHO cells; assay type: cell-based
# T5 sequence (P28647 whole entry): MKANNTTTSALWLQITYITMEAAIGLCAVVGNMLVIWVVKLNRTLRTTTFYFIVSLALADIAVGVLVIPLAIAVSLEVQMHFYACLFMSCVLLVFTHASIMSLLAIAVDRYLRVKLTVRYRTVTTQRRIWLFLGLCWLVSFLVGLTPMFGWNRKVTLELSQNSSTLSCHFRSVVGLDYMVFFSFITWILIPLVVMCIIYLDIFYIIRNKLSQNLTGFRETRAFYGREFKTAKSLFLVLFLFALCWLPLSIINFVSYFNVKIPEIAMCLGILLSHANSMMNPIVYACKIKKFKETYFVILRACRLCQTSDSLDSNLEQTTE
# [11] = species on record: Rattus norvegicus; assay: Ratio of the binding affinities against rat A3 receptor / human A3 receptor, Ki([…]) / Ki (hA3).; procedure, shortened: as §7
# [12] = species on record: Rattus norvegicus; assay: Ratio of the binding affinities against rat A3 receptor / rat A3 receptor, Ki(rA1) / Ki (rA3).; procedure, shortened: as §7
SMILES,pKi [1],Ki [2] [µM],Ki [3] [µM],Ratio [5],Ki [7] [µM],also measured
CCCOC(=O)c1c(-c2ccc(F)cc2)nc(CC)c(C(=O)SCC)c1CCC,7.51,41,0.0311,1300,–,inhibition [4]: 50%
CCCOC(=O)c1c(-c2cccc(Cl)c2)nc(CC)c(C(=O)SCCC)c1CC,8.1,–,–,–,–,–
CCOC(=O)c1c(C)nc(-c2ccccc2)c(C(=O)OCc2ccccc2)c1C#Cc1ccccc1,5.56,–,–,–,–,–
CCOC(=O)c1c(-c2ccccc2)nc(CC)c2c1CCCNC2=O,5.7,5.79,1.99,–,–,Displacement [6]: < 10%
CCCOC(=O)c1c(-c2ccccc2)nc(CC)c(C(=O)SCC)c1CCSC(C)=O,6.91,9.8,0.124,79,–,inhibition [4]: 28%
CCSC(=O)c1c(CC)nc(-c2ccccc2)c(C(=O)OCCO)c1CC,6.73,–,–,–,–,–
CCCOC(=O)c1c(-c2ccccc2)nc(CC)c(C(=O)SCC)c1CCO,6.58,9.04,0.262,35,0.0103,–
CCNC(=O)c1c(C)nc(-c2ccccc2)c(C(=O)OCC)c1CC,–,–,–,–,–,inhibition [8]: < 10%; inhibition [9]: < 10%; inhibition [4]: < 10%
CCOC(=O)c1c(-c2ccccc2)nc(C2CCC2)c(C(=O)SCC)c1CC,6.84,–,–,–,–,–
CCCOC(=O)c1c(-c2ccccc2)nc(CC)c(C(=O)SCC2COC(C)(C)O2)c1CCC (centres undefined),–,–,2.64,2.2,–,inhibition [4]: < 10%
CCOC(=O)c1c(C)nc(C2CCCC2)c(C(=O)OCc2ccccc2)c1C#Cc1ccccc1,5.41,–,–,–,–,–
CCCOC(=O)c1c(-c2ccccc2)nc(CC)c2c1CCSC2=O,7.6,16.5,0.248,–,67.1,Ki [10]: 2.58 µM
CCCc1c2c(nc(-c3ccccc3)c1C(=O)OCC)CCSC2=O,–,25.1,–,–,43.6,–
CCCc1nc(-c2ccccc2)c(C(=O)OCC)c(CC)c1C(=O)SCC,7.48,–,–,–,–,–
CCOC(=O)c1c(-c2cccc(Cl)c2)nc(CC)c(C(=O)SCC)c1CC,7.87,–,–,–,–,–
CCCOC(=O)c1c(-c2ccccc2)nc(CC)c(C(=O)SCC(F)(F)F)c1CCC,7.74,8.29,0.0181,460,6.14,Ki [10]: 0.495 µM; Ratio [11]: 27; Ratio [12]: 17
CCOC(=O)c1c(C)nc(C2CCC2)c(C(=O)OCc2ccccc2)c1C#Cc1ccccc1,5.62,–,–,–,–,–
CCCOC(=O)c1c(-c2ccccc2)nc(CC)c(C(=O)SCCO)c1CCC,7.29,10.8,0.0511,210,5.59,–
CCCOC(=O)c1c(-c2ccccc2)nc(CC)c(C(=O)SCC)c1CCC,7.72,15.6,0.0189,–,2.05,Ratio [11]: 6; Ratio [12]: 140
CCCOC(=O)c1c(-c2ccccc2)nc(CC)c(C(=O)SCC)c1CCCF,7.22,8.09,0.0599,140,27.4,Ki [10]: 0.9 µM; Ratio [11]: 15; Ratio [12]: 9
CCOC(=O)c1c(-c2ccccc2)nc(CC)c(C(=O)O)c1CC,5.89,–,–,–,–,–
CCCOC(=O)c1c(-c2ccccc2)nc(CCO)c(C(=O)SCC)c1CCC,–,5.94,–,–,29.1,inhibition [9]: 16%
CCCOC(=O)c1c(-c2ccccc2)nc(CCOCc2ccccc2)c(C(=O)SCC)c1CCC,6.96,16,0.109,–,–,–
